According to ChEMBL document CHEMBL2417509, “Synthesis and biological evaluation of prodigiosene conjugates of porphyrin, estrone and 4-hydroxytamoxifen” (2013):
Active and inactive are the calls of the source. The rule behind the calls is not given here.

What was measured:
MDA-MB-435 = assay: Cytotoxicity against human MDA-MB-435 cells after 2 days by sulforhodamine B assay; format: functional; details: MDA-MB-435, 48 h
Outline: (§1)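 NCI60 multi-dose screen, 59 human tumour lines available. Cells exposed to compound across a 5-log mol/L concentration range for 2 days, then fixed and stained with sulphorhodamine B, optical density read. Growth inhibition calculated against time-zero control and untreated cells. GI50 derived from the dose series, average of two replicates.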

SN12C = assay: Cytotoxicity against human SN12C cells after 2 days by sulforhodamine B assay; format: functional; details: 48 h; outline: as §1
OVCAR-5 = assay: Cytotoxicity against human OVCAR5 cells after 2 days by sulforhodamine B assay; format: functional; details: OVCAR-5, 48 h; outline: as §1
SK-OV-3 = assay: Cytotoxicity against human SKOV3 cells after 2 days by sulforhodamine B assay; format: functional; details: SK-OV-3, 48 h; outline: as §1
HOP-92 = assay: Cytotoxicity against human HOP92 cells after 2 days by sulforhodamine B assay; format: functional; details: HOP-92, 48 h; outline: as §1
HCT-116 = assay: Cytotoxicity against human HCT116 cells after 2 days by sulforhodamine B assay; format: functional; details: HCT-116, 48 h; outline: as §1
MCF7 [1] = assay: Cytotoxicity against human ER positive MCF7 cells assessed as cell viability at 1 uM after 72 hrs by MTT assay; format: functional, cell-based
Outline: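 Lines kept in DMEM with 10% fetal bovine serum and 1% penicillin/streptomycin at 37 °C, 5% CO2. Compound applied at 1 µM for 72 h, then standard MTT reduction read-out. Viability given as mean percentage of formazan formed by treated cells relative to mock-treated cells (0.1% DMSO). Run in quadruplicate, standard error, Student's t-test.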

NCI-H23 = assay: Cytotoxicity against human NCI-H23 cells after 2 days by sulforhodamine B assay; format: functional; details: NCI-H23, 48 h; outline: as §1
Malme-3M = assay: Cytotoxicity against human MALME-3M cells after 2 days by sulforhodamine B assay; format: functional; details: 48 h; outline: as §1
NCI-H226 = assay: Cytotoxicity against human NCI-H226 cells after 2 days by sulforhodamine B assay; format: functional; details: NCI-H226, 48 h; outline: as §1
IGROV-1 = assay: Cytotoxicity against human IGROV1 cells after 2 days by sulforhodamine B assay; format: functional; details: IGROV-1, 48 h; outline: as §1
SF-539 = assay: Cytotoxicity against human SF539 cells after 2 days by sulforhodamine B assay; format: functional; details: SF-539, 48 h; outline: as §1
SNB-19 = assay: Cytotoxicity against human SNB19 cells after 2 days by sulforhodamine B assay; format: functional; details: SNB-19, 48 h
Outline: (§2)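 NCI DTP NCI60 multi-dose screen (59 human tumour lines available). Cells exposed to compound over a 5-log mol/L concentration range for 2 days, then fixed and stained with sulphorhodamine B, with optical density read. Growth inhibition calculated relative to time-zero cells and untreated cells, giving GI50 (half-maximal growth inhibition concentration). Average of two replicates.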

A549 = assay: Cytotoxicity against human A549/ATCC cells after 2 days by sulforhodamine B assay; format: functional; details: A549, 48 h; outline: as §1
CAKI-1 = assay: Cytotoxicity against human CAKI-1 cells after 2 days by sulforhodamine B assay; format: functional; details: CAKI-1, 48 h; outline: as §1
HCT-15 = assay: Cytotoxicity against human HCT15 cells after 2 days by sulforhodamine B assay; format: functional; details: HCT-15, 48 h; outline: as §1
SW-620 = assay: Cytotoxicity against human SW620 cells after 2 days by sulforhodamine B assay; format: functional; details: SW-620, 48 h; outline: as §2
UACC-62 = assay: Cytotoxicity against human UACC62 cells after 2 days by sulforhodamine B assay; format: functional; details: UACC-62, 48 h; outline: as §2
U-251 = assay: Cytotoxicity against human U251 cells after 2 days by sulforhodamine B assay; format: functional; details: U-251, 48 h; outline: as §2
UACC-257 = assay: Cytotoxicity against human UACC257 cells after 2 days by sulforhodamine B assay; format: functional; details: UACC-257, 48 h; outline: as §2
NCI-H522 = assay: Cytotoxicity against human NCI-H522 cells after 2 days by sulforhodamine B assay; format: functional; details: NCI-H522, 48 h; outline: as §1
RXF 393 = assay: Cytotoxicity against human RXF393 cells after 2 days by sulforhodamine B assay; format: functional; details: RXF 393, 48 h; outline: as §1
SK-MEL-2 = assay: Cytotoxicity against human SK-MEL-2 cells after 2 days by sulforhodamine B assay; format: functional; details: SK-MEL-2, 48 h; outline: as §1
[2] = Cytotoxicity against human NCI-ADR-RES cells after 2 days by sulforhodamine B assay; format: functional; details: 48 h; outline: as §1
[3] = Cytotoxicity against human Hs578T cells after 2 days by sulforhodamine B assay; format: functional; details: Hs-578T, 48 h; outline: as §1
MCF7 [4] = assay: Cytotoxicity against human MCF7 cells after 2 days by sulforhodamine B assay; format: functional; details: MCF7, 48 h; outline: as §1
OVCAR-4 = assay: Cytotoxicity against human OVCAR4 cells after 2 days by sulforhodamine B assay; format: functional; outline: as §1
K562 = assay: Cytotoxicity against human K562 cells after 2 days by sulforhodamine B assay; format: functional; details: K562, 48 h; outline: as §1
PC-3 = assay: Cytotoxicity against human PC3 cells after 2 days by sulforhodamine B assay; format: functional; details: PC-3, 48 h; outline: as §1
ACHN = assay: Cytotoxicity against human ACHN cells after 2 days by sulforhodamine B assay; format: functional; details: 48 h; outline: as §1
[5] = read-out: LC50 (the source's name)

CC/C(=C(/c1ccc(OCCN(C)C)cc1)c1ccc(OC(=O)CCCCCCCCC(=O)C2=C(C)/C(=C/c3[nH]c(-c4ccc[nH]4)cc3OC)N=C2C)cc1)c1ccccc1
GI50 (MDA-MB-435): 4.57 µM | TGI (MDA-MB-435): > 100 µM | CC50 (MDA-MB-435; [5]): > 100 µM | GI50 (SN12C): 7.59 µM | TGI (SN12C): > 100 µM | CC50 (SN12C; [5]): > 100 µM | GI50 (OVCAR-5): > 100 µM | LC50 (OVCAR-5): > 100 µM | TGI (OVCAR-5): > 100 µM | GI50 (SK-OV-3): > 100 µM | LC50 (concentration killing 50% of starting cells) (SK-OV-3): > 100 µM | TGI (SK-OV-3): > 100 µM | GI50 (HOP-92): 1.95 µM | CC50 (HOP-92; [5]): > 100 µM | GI50 (HCT-116): 3.39 µM | LC50 (concentration killing 50% of cells vs time zero) (HCT-116): > 100 µM | TGI (HCT-116): 21.9 µM | Activity (MCF7 [1]): inactive | GI50 (NCI-H23): 47.9 µM | LC50 (concentration killing 50% of cells) (NCI-H23): > 100 µM | TGI (NCI-H23): > 100 µM | GI50 (Malme-3M): 40.7 µM | LC50 (Malme-3M): > 100 µM | TGI (Malme-3M): > 100 µM | GI50 (NCI-H226): > 100 µM | LC50 (NCI-H226): > 100 µM | TGI (NCI-H226): > 100 µM | GI50 (IGROV-1): 22.9 µM | LC50 (IGROV-1): > 100 µM | TGI (IGROV-1): > 100 µM | GI50 (SF-539): 12 µM | LC50 (SF-539): > 100 µM | TGI (SF-539): 50.1 µM | GI50 (SNB-19): 6.31 µM | TGI (SNB-19): > 100 µM | CC50 (SNB-19; [5]): > 100 µM | GI50 (A549): 4.17 µM | LC50 (concentration giving 50% net cell kill) (A549): > 100 µM | TGI (A549): > 100 µM | GI50 (CAKI-1): 6.92 µM | LC50 (concentration killing 50% of the cells present at time zero) (CAKI-1): > 100 µM | TGI (CAKI-1): > 100 µM | GI50 (HCT-15): 5.13 µM | LC50 (HCT-15): > 100 µM | TGI (HCT-15): 97.7 µM | GI50 (SW-620): 3.72 µM | LC50 (concentration killing 50% of cells) (SW-620): 56.2 µM | TGI (SW-620): 14.1 µM | GI50 (UACC-62): 3.39 µM | TGI (UACC-62): 18.2 µM | CC50 (UACC-62; [5]): > 100 µM | GI50 (U-251): 6.61 µM | LC50 (U-251): > 100 µM | TGI (U-251): > 100 µM | GI50 (UACC-257): 63.1 µM | TGI (UACC-257): > 100 µM | CC50 (UACC-257; [5]): > 100 µM | GI50 (NCI-H522): 21.4 µM | LC50 (NCI-H522): > 100 µM | TGI (NCI-H522): > 100 µM | GI50 (RXF 393): 13.8 µM | LC50 (concentration killing 50% of cells) (RXF 393): > 100 µM | TGI (RXF 393): > 100 µM | GI50 (SK-MEL-2): 30.9 µM | LC50 (SK-MEL-2): > 100 µM | TGI (SK-MEL-2): > 100 µM | GI50 [2]: 31.6 µM | TGI [2]: > 100 µM | CC50 [2, 5]: > 100 µM | GI50 [3]: 4.79 µM | TGI [3]: 85.1 µM | CC50 [3, 5]: > 100 µM | GI50 (MCF7 [4]): 0.16 µM | LC50 (concentration giving 50% net cell kill) (MCF7 [4]): > 100 µM | TGI (MCF7 [4]): 11 µM | Activity (OVCAR-4): inactive | LC50 (concentration killing 50% of cells) (OVCAR-4; OVCAR-4, 48 h): > 100 µM | TGI (OVCAR-4; OVCAR-4, 48 h): > 100 µM | GI50 (K562): 4.57 µM | LC50 (concentration killing 50% of cells) (K562): > 100 µM | TGI (K562): > 100 µM | GI50 (PC-3): 5.89 µM | LC50 (concentration killing 50% of cells) (PC-3): > 100 µM | TGI (PC-3): > 100 µM | GI50 (ACHN): 7.76 µM | LC50 (concentration killing 50% of cells) (ACHN): > 100 µM | TGI (ACHN): > 100 µM
